Data reported in ChEMBL document CHEMBL3243953, “5-Aryl-1,5-dihydro-2H-1,4-benzodiazepin-2-one derivatives as antianxiety agents” (J Med Chem, 1977).

Key:
[1] = Acute toxicity in po dosed mouse; format: organism-based; details: in vivo
In short: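 Mice dosed orally; acute toxicity expressed as LD50 (mg/kg), calculated by the Bliss method.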

Mus musculus [2] = assay: Muscle relaxant activity in po dosed mouse assessed as muscle relaxation by rotarod test; format: functional
In short: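 Rotarod performance test in mice after oral dosing, used as a measure of muscle relaxant activity; result expressed as ED50 (mg/kg).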

Mus musculus [3] = assay: Anticonvulsant activity in po dosed mouse by maximal electroshock test; format: functional
In short: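 Maximal electroshock test in mice after oral dosing, used as a measure of anticonvulsant activity; ED50 (mg/kg) reported.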

Mus musculus [4] = assay: Anticonvulsant activity in po dosed mouse assessed as inhibition of pentylene-tetrazole-induced convulsion; format: functional
In short: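 Antagonism of pentylenetetrazole-induced convulsions in orally dosed mice, used as a measure of tranquilizing activity; ED50 (mg/kg) reported.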

| Compound | LD50 [1] | ED50 (Mus musculus [2]) | ED50 (Mus musculus [3]) | ED50 (Mus musculus [4]) |
| --- | --- | --- | --- | --- |
| CC(=O)OC1(c2ccccc2)c2cc([N+](=O)[O-])ccc2NC(=O)CN1[N+](=O)[O-] (stereo unspecified) | > 1000 mg/kg | > 100 mg/kg | > 100 mg/kg | 58 mg/kg |
| COC1(c2ccccc2)c2cc(Cl)ccc2NC(=O)CN1[N+](=O)[O-] (stereo unspecified) | > 1000 mg/kg | > 100 mg/kg | > 100 mg/kg | > 100 mg/kg |
| COC1(c2ccccc2)c2cc([N+](=O)[O-])ccc2NC(=O)CN1[N+](=O)[O-] (stereo unspecified) | > 1000 mg/kg | > 100 mg/kg | > 100 mg/kg | 13 mg/kg |
| COC1(c2ccccc2)N=CC(=O)N(C)c2ccc(Cl)cc21 (stereo unspecified) | > 1000 mg/kg | 27.5 mg/kg | 53 mg/kg | 0.7 mg/kg |
| COC1(c2ccccc2)N=CC(=O)N(C)c2ccc([N+](=O)[O-])cc21 (stereo unspecified) | 750 mg/kg | 5.2 mg/kg | 76 mg/kg | 0.7 mg/kg |
| COC1(c2ccccc2)c2cc(Cl)ccc2N(C)C(=O)CN1[N+](=O)[O-] (stereo unspecified) | > 1000 mg/kg | > 100 mg/kg | > 100 mg/kg | > 100 mg/kg |
| COC1(c2ccccc2)N=CC(=O)Nc2ccc(Cl)cc21 (stereo unspecified) | > 1000 mg/kg | 28.1 mg/kg | > 100 mg/kg | 1.6 mg/kg |
| COC1(c2ccccc2)N=CC(=O)Nc2ccc([N+](=O)[O-])cc21 (stereo unspecified) | > 1000 mg/kg | 19.1 mg/kg | > 100 mg/kg | 1.4 mg/kg |
| O=C1Nc2ccc(Cl)cc2C(c2ccccc2)=NC1OCCO (stereo unspecified) | > 1000 mg/kg | > 100 mg/kg | > 100 mg/kg | 36 mg/kg |
| O=C1Nc2ccc([N+](=O)[O-])cc2C(c2ccccc2)=NC1OCCO (stereo unspecified) | > 1000 mg/kg | > 100 mg/kg | > 100 mg/kg | 9.2 mg/kg |
| O=C1Nc2ccc(Cl)cc2C(c2ccccc2)=NC1OCCCl (stereo unspecified) | > 1000 mg/kg | > 100 mg/kg | > 100 mg/kg | 13 mg/kg |
| O=C1Nc2ccc([N+](=O)[O-])cc2C(c2ccccc2)=NC1OCCCl (stereo unspecified) | > 1000 mg/kg | > 100 mg/kg | > 100 mg/kg | 9.2 mg/kg |
| O=C1Nc2ccc(Cl)cc2C(c2ccccc2)=NC1NO (stereo unspecified) | > 1000 mg/kg | > 100 mg/kg | > 100 mg/kg | 32 mg/kg |
| N#CC1N=C(c2ccccc2)c2cc(Cl)ccc2NC1=O (stereo unspecified) | > 1000 mg/kg | > 100 mg/kg | > 100 mg/kg | 14 mg/kg |
| N#CC1N=C(c2ccccc2)c2cc([N+](=O)[O-])ccc2NC1=O (stereo unspecified) | > 1000 mg/kg | > 100 mg/kg | > 100 mg/kg | > 100 mg/kg |
| NC1N=C(c2ccccc2)c2cc(Cl)ccc2NC1=O (stereo unspecified) | > 1000 mg/kg | > 100 mg/kg | > 100 mg/kg | 85 mg/kg |
| CNC1=NC(c2ccccc2)c2cc([N+](=O)[O-])ccc2N(C)C1=O (stereo unspecified) | > 1000 mg/kg | > 100 mg/kg | > 100 mg/kg | > 100 mg/kg |
| CN1C(=O)CN=C(c2ccccc2)c2cc(Cl)ccc21 [DIAZEPAM] |  | 14.4 mg/kg | 62.2 mg/kg | 1.2 mg/kg |
